Only some compounds are listed: those with a hit (about 3.7% of all), similar ones and a draw of the others.
KCNK9 inh – inhibitors of human KCNK9 two-pore domain potassium channel | Q9NPC2 | HEK293 KCNK9, FluxOR thallium flux fluorescence; active compounds read low | B-score at 10 µM | 310,000 tested, 1.2% active | AID 488922;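 active means ratio B-score over 3 SD below the library mean, with starting fluorescence within 5 SD of its mean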;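 further: negative B-score means less thallium flux so channel inhibition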
KCNQ1 block – blocks the human KCNQ1 potassium channel. P51787. CHO-K1 KCNQ1, FluxOR thallium flux fluorescence; active compounds read high. B-score at 10 µM. 310,000 tested, 1.3% active;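 active means compounds whose thallium flux B-score, printed positive for inhibition, exceeds three library SD while starting fluorescence stays within three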;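 further: channel opened by potassium depolarization with thallium stimulus after 20 min compound exposure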
Kir21 inh – blocks the mouse Kir2.1 inward-rectifier potassium channel; HEK293-Kir2.1, FluxOR thallium flux fluorescence; active compounds read low; B-score at 10 µM; 310,000 tested, 0.85% active;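 active means fluorescence ratio B-score at or below minus 3 SD of library scores, with starting-brightness B-score within 2 SD, cut at about -4.2 in these data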;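 further: channel flux triggered by added potassium and thallium sulfate stimulus; B-score of peak minus minimum fluorescence over baseline after thallium stimulus; more negative B-score means stronger Kir2.1 block with less thallium influx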
KCNQ1 act – human KCNQ1 channel potentiation or activation. P51787. 310,000 tested, 0.35% active. B-score at 10 µM. CHO-K1 KCNQ1, thallium flux FluxOR fluorescence; active compounds read high;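 active means fluorescence ratio B-score, a plate-corrected score, at least three library SD, with initial intensity B-score within 5 SD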
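Test system: CHO-K1 cells stably expressing KCNQ1 / Medium: assay buffer / Also added: depolarizing K+/Tl+ stimulus, K2SO4 and Tl2SO4 each 12.5 mM in 5x stock / Incubation: 90 min dye loading and 20 min compound exposure, both at room temperature / Signal: thallium influx via FluxOR fluorescence, kinetic imaging / Evaluation: B score of baseline-normalized fluorescence ratio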
hERG rescue – shields human hERG channel from block by proarrhythmic agents; Q12809; CHO-hERG, FluxOR thallium flux, dofetilide IC70 present; activation (rescue from dofetilide block), less the hit threshold, % at 10 µM; 310,000 tested, 0.51% active; AID 1511;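 active means activation above the mean of controls blocked by dofetilide plus 5 SD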;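 further: thallium influx through hERG after potassium depolarization seen as dye fluorescence rise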
KCNK3 block – human KCNK3 channel inhibition, primary screen; CHO-KCNK3 thallium flux, FluxOR fluorescence; active compounds read low; 340,000 tested, 0.84% active; AID 602410; O14649; B-score at 10 µM;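 active means B-score under library mean minus 4 SD, starting fluorescence ratio at most library mean plus 5 SD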;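 further: more negative B-score means stronger inhibition of thallium flux through KCNK3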
Target sequence (O14649 whole entry, looked up): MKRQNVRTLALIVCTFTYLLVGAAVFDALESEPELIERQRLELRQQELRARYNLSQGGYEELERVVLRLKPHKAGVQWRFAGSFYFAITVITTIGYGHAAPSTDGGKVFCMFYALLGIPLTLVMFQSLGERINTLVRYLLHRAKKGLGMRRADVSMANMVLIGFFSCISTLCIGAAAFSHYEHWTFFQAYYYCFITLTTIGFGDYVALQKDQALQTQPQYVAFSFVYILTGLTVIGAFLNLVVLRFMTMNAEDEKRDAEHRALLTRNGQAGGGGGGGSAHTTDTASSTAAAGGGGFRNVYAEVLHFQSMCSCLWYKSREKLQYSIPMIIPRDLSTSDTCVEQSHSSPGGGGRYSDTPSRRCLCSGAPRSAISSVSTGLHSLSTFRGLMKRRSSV
Hits are given with their value; - = inactive; . = no result shown; ! = repeats disagree.

SMILES	KCNK9 inh	KCNQ1 block	Kir21 inh	KCNQ1 act	hERG rescue	KCNK3 block
CCCCn1c(SCC(=O)c2ccc3c(c2)OCCO3)nnc1-c1ccoc1C	-	-	-4.96	-	-	-
Cc1ccc2nc(N(CCCN(C)C)C(=O)CCc3ccccc3)sc2c1	-	-	-5.6	-	-	-
Cc1cccc(OCCNC(=O)c2ccc(Oc3ccc(C(F)(F)F)cc3[N+](=O)[O-])cc2)c1	-	6	-	-	-	-9.5
Cc1ccc(S(=O)(=O)N2CCOCC2)cc1N/N=C(\C#N)c1nc2ccccc2[nH]1	-	6	-	-	-	-
CC(C)(C)n1nnnc1C(c1cccs1)N1CCN(Cc2ccccc2)CC1 (stereo unspecified)	-	-	-	-	-	-
O=C(N/N=C/c1ccc(-c2cccc([N+](=O)[O-])c2)o1)[C@H]1C[C@@H]1c1ccccc1	-10	-	-	-	-	-
Cc1ccc(S(=O)(=O)n2[nH]c(=O)cc2N)cc1	-	-	-	-	-	-
COCc1ccc(C(=O)Nc2cccc(S(=O)(=O)N(C)c3ccccc3)c2)cc1	.	.	.	.	.	-
COc1ccccc1C(CNC(=O)C(C)Oc1ccc(Br)cc1)N1CCCC1 (stereo unspecified)	-	-	-5.82	-	-	-
CN(CC(=O)Nc1cccc(F)c1)CC(=O)Nc1cccc2ccccc12	.	.	.	.	.	-11
COc1cccc(C=Nc2ccc(N3CCOCC3)cc2)c1O	-	-	-	-	-	-
N#Cc1c(/N=C/c2cccs2)sc2c1CCCCC2	-	6	-	-	-	-
COCc1nc2ccccc2n1Cc1cccc(C)c1	-	-	-	-	-	-
O=C(CCc1ccccc1)Nc1ccc(S(=O)(=O)Nc2nccs2)cc1	-	-	-	-	-	-
N#Cc1c(-c2ccccc2Cl)cc(-c2ccccc2)nc1Br	-	9	-	-	-	-
CCOc1ccc(NC(=O)CN(c2ccc([N+](=O)[O-])cc2)S(=O)(=O)c2ccccc2)cc1	-	6	-	-	-	-
CCOc1cc(/C=N/n2cnnc2)ccc1OS(=O)(=O)c1ccc(C)cc1	-	-	-5.5	-	-	-
CCC(=O)c1ccc(OCC(=O)OCC(=O)Nc2cccc(S(=O)(=O)N3CCCC3)c2)cc1	.	.	.	.	.	-
Cc1ccc(CSc2ccc(S(=O)(=O)N3CCCC3)cn2)cc1	.	.	.	.	.	-
CC(C)=CCC/C(C)=C/COc1c2occc2cc2ccc(=O)oc12	.	.	.	.	.	-9.8
Cc1ccc(NC(=S)NCC(C)CSc2ccc(Cl)cc2)cc1 (stereo unspecified)	-	8	-	-	-	-
CCOc1cc(Br)c(C(C)NC(=O)c2cccnc2)cc1OCC (stereo unspecified)	-	-	-	-	-	-
CN(C)c1ncnc2c1ncn2C1CCCO1 (stereo unspecified)	.	.	.	.	.	-
COCCCn1c(=S)[nH]c2ncccc2c1=O	-	-	-	-	-	-
CCOc1cc(CNCCO)cc(Br)c1OCc1cccs1	-	-	-13	-	-	-
SMILES	KCNK9 inh	KCNQ1 block	Kir21 inh	KCNQ1 act	hERG rescue	KCNK3 block
CCCNC(C)C(=O)Nc1c(C)csc1C(=O)OC (stereo unspecified)	.	.	.	.	.	-
CC(c1nnnn1C(C)(C)C)N(Cc1cccnc1)Cc1ccccc1Cl (stereo unspecified)	-	-	-4.29	-	-	-
CC(=O)Nc1ccc(C2=NN(c3ccccc3)C(c3ccccc3)C2)cc1 (stereo unspecified)	-6.75	-	-	-	-	-
CCc1ccc(Nc2nnc(SCC(=O)c3c(N)n(C4CC4)c(=O)[nH]c3=O)s2)cc1	.	.	.	.	.	-
Fc1ccccc1CNCCC(Cc1ccccc1)c1ccc2c(c1)OCO2 (stereo unspecified)	-	-	-8.73	-	-	-
CC(C)(C)C(=O)/C(C#N)=C/c1cccs1	-	-	-	-	-	-
CCCNC(=O)c1onc(CSc2ccc(F)c(F)c2)c1C(=O)NCCC	-	-	-	-	-	.
COc1cc(NC(=O)c2cc(-c3cccnc3)nc3ccc(C)cc23)c(OC)cc1Cl	-	-	-	-	6.5	.
CC(C)(C)OC(=O)NCCCCCNC(=O)c1[nH]cnc1C(=O)N[C@@H](Cc1ccccc1)C(=O)OCc1ccccc1	-	9	-	-	-	-
COc1ccc(CNC(=O)CN(C)Cc2ccc(SC)cc2)cc1	-	-	-6.8	-	-	-
CN(c1ccccc1)S(=O)(=O)c1ccc(Cl)c(C(=O)Nc2ccncc2)c1	.	.	.	.	.	-
COc1ccc([C@H]2CC(=O)C=C(c3ccc(Cl)c(C(F)(F)F)c3)C2)cc1	.	.	.	.	.	-
S=C(NCCCc1ccccc1)Nc1ccccc1	-	-	-	-	-	-
CC(C)c1ccc(NC(=O)C(c2ccccc2)N(Cc2ccco2)C(=O)CC2NC(=O)NC2=O)cc1 (stereo unspecified)	-	8	-	-	-	-
Cc1ccc(NC(=O)Nc2ccccc2F)cc1S(=O)(=O)N1CCOCC1	.	.	.	.	.	-10
CCOCC(O)CNc1ccccc1 (stereo unspecified)	-	-	-	-	5.4	-
COC(=O)[C@@]1(Cc2ccccc2)[C@H]2C(=O)N(C)C(=O)[C@H]2[C@H]2CN=C(SCc3ccc(C#N)cc3)N21	.	.	.	.	.	-
CN(Cc1ccccc1O)CC1CCCN(CCc2ccc(Cl)cc2)C1 (stereo unspecified)	-	-	-15	-	-	-
N#CC1C=Cc2ccccc2N1C(=O)c1ccccc1 (stereo unspecified)	-7.3	-	-	-	-	-
COc1ccc(CCNC(=O)CCc2ccc(OC)cc2)cc1	-	-	-	-	-	-
O=C(Cc1ccc(S(=O)(=O)N2CCOCC2)s1)N(Cc1ccccc1)c1ccccc1	-	-	-	-	-	-
CCOC(=O)c1oc2ccc(S(=O)(=O)n3nc(-c4ccc(OC)cc4)cc3N)cc2c1C	-	-	-	9	-	-
